Screening data as filed in PubChem.
Most compounds without a hit are left out; they make up all but 4.6% or so of the library.
FAS TE block – FAS thioesterase (human) inhibition | P49327 | recombinant FAS-TE, OMFH fluorogenic substrate, fluorescence endpoint | actives 0.67% (n = 360,000) | AID 602261 | inhibition, % at 15 µM;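 active means compounds whose normalised, plate-corrected inhibition of enzyme fluorescence in the single-dose primary screen is 50% or more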
UCH37 inh – blocks the human deubiquitinase UCH37; Q9Y5K5; purified proteasome/UCH37, Ub-AMC cleavage fluorescence; inhibition, % (concentration not given with the values); actives 0.33% (n = 330,000); AID 588478;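 active means mean inhibition over replicate wells above about 20%, limit read from the data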
Target sequence (Q9Y5K5 whole entry, looked up): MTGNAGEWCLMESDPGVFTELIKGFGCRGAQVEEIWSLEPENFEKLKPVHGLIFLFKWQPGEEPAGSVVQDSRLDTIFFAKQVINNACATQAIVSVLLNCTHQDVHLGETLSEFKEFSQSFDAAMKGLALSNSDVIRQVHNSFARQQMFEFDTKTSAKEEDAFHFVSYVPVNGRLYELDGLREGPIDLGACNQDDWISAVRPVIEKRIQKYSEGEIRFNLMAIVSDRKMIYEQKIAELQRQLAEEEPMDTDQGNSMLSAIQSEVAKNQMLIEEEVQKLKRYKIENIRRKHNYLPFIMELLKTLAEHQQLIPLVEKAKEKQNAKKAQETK
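system = Proteasome-associated human UCH37 deubiquitinase | amount = 0.15 nM proteasome as dispensed | medium = pH 7.4 Tris-HCl (50 mM) with ovalbumin, ATP-MgCl2, DTT | incubation = 30 min preincubation with enzyme, 25 min cleavage at room temperature | detection = AMC fluorescence 355/460 nm | read-out basis = percent inhibition | controls = no-proteasome and no-compound wells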
HDAC3 inhib – human HDAC3 inhibition. actives 0.15% (n = 320,000). O15379. inhibition, % at 8.3 µM. AID 2718. recombinant HDAC3, fluorogenic peptide/trypsin coupled, fluorescence; in the data active means inhibition above about 26%, passing the limit was not always enough; inconclusive means no clear call, values can overlap the other calls
M18AAP inhibitor – PfM18AAP enzyme inhibition; recombinant PfM18AAP, H-Glu-NHMec fluorogenic cleavage; actives 1.2% (n = 290,000); inhibition, % at 7.35 µM;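 active means inhibition above the campaign mean inhibition over all tested compounds plus 3 SD, cut at about 28% in these data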
Rtt109 Vps75 – C. albicans Rtt109 histone acetyltransferase inhibition; purified Rtt109/Vps75, ThioGlo CoA-SH fluorescence, 4 h; inhibition, % at 34.9 µM; actives 0.16% (n = 330,000); AID 540336;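 active means inhibition of at least 50% in every replicate; inconclusive means best replicate reaches 50% inhibition but some replicates fall short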
ALR inh – blocks human ALR sulfhydryl oxidase activity; purified ALR, DTT oxidation, H2O2 HRP-luminol luminescence; inhibition, % (no concentration beside the values); actives 3.8% (n = 290,000); AID 485317;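 active means mean replicate inhibition above about 79%, with every replicate also reaching it, limit read from the data; inconclusive means only one of the two criteria met; inactive means mean below limit and not every replicate reaching it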
Target sequence (P55789 whole entry, looked up): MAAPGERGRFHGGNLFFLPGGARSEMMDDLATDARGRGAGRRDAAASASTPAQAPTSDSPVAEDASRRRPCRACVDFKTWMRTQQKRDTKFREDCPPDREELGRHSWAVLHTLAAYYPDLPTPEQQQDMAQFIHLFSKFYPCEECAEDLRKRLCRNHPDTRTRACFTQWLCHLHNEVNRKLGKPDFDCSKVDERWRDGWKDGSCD
Hits are given with their value; n = inactive; u = inconclusive; x = not tested or not shown.

SMILES	FAS TE block	UCH37 inh	HDAC3 inhib	M18AAP inhibitor	Rtt109 Vps75	ALR inh
Cc1ccn2c(C(=O)NN=Cc3ccc4c(c3)OCO4)c(C)nc2c1	x	n	x	x	x	x
O=C(NN=Cc1ccccc1O)C1(O)c2ccccc2-c2ccccc21	x	n	x	x	x	x
CC(C)c1ccc(NC2CCCN(C(=O)CCN3CCCCO3)C2)cc1 (stereo unspecified)	n	n	n	n	n	78.6
Cc1sc2nc(CSc3ccccc3)nc(NCCN(C)C)c2c1C	n	n	n	n	n	n
CC(=NNC(=O)c1cccc(Cl)c1)c1cccc(NC(=O)c2ccco2)c1	x	n	x	x	x	x
COc1cc(C=NNC(N)=O)ccc1OCC(=O)N1C(C)CCCC1C (stereo unspecified)	x	n	x	x	x	x
O=C(c1cnn(C(=O)c2ccco2)c1)c1ccccc1O	n	n	n	x	n	n
N/C(=N\NS(=O)(=O)c1ccccc1Cl)c1ccccn1	n	n	n	x	n	83
CC(=O)Nc1ccc(S(=O)(=O)Oc2ccc(C=N/N=C3/NC(=O)C(CC(=O)O)S3)cc2)cc1 (stereo unspecified)	x	n	x	x	x	x
CCc1nnc(NC(=O)CSc2nnc(CNc3cccc(Cl)c3)n2CC)s1	n	n	n	n	n	n
COC(=O)Cc1[nH]nc2c1C(c1ccc(O)c(OC)c1)C(C#N)=C(N)O2 (stereo unspecified)	n	n	n	n	n	99
CN(CC(=O)N1CCN(c2ccccc2)CC1)S(=O)(=O)c1cnc[nH]1	n	n	n	n	n	98.0
Nc1n[nH]c(=S)n1/N=C1/C(=O)Nc2ccccc21	n	x	x	32	n	x
Cc1ccc2c(=O)cc(C(=O)NC3CCS(=O)(=O)C3)oc2c1C (stereo unspecified)	n	n	x	n	n	98
CCOC(=O)c1sc(NC(=O)CCN2CCCCCC2)c(C(=O)OCC)c1C	n	n	n	n	x	97
Cc1cc(=O)oc2cc(OCC(=O)NN=Cc3ccccc3[N+](=O)[O-])ccc12	x	n	x	x	x	x
COC(=O)c1c[nH]c(=O)c2ccccc12	n	n	n	n	n	n
CC(=NNC(=O)CCc1c(C)n[nH]c1C)c1ccc([N+](=O)[O-])cc1	x	n	x	x	x	x
CSc1nc(N(C)CCO)c2sc3nc(-c4ccco4)c4c(c3c2n1)CCC4	n	n	n	n	n	97.8
N#CC(=NNc1ccc(S(=O)(=O)N2CCCCCC2)cc1)C(N)=S	x	n	x	x	x	x
O=C(Nc1ccc(N2CCOCC2)cc1)C1CCCN(S(=O)(=O)c2ccccc2)C1 (stereo unspecified)	n	n	n	n	x	n
O=C(NN=Cc1cn(-c2ccccc2)nc1-c1ccc2c(c1)OCCO2)c1ccncc1	x	n	x	x	x	x
O=C(CNC(=O)c1cccs1)OCc1ccc(Cl)cc1	n	n	n	n	n	n
Oc1ccc(-c2n[nH]c(=S)n2Cc2ccco2)cc1	n	n	n	n	n	91
CCOC(=O)C1=C(C)NC(=S)N(C(C)=O)C1c1ccc(Cl)cc1 (stereo unspecified)	n	n	n	n	63	n
SMILES	FAS TE block	UCH37 inh	HDAC3 inhib	M18AAP inhibitor	Rtt109 Vps75	ALR inh
COc1ccc(CSC2=NCCN2)cc1Br	n	n	n	n	n	98.9
Cc1cccc(-n2c(C)c(-c3ccccc3)[nH]c2=S)c1	n	n	n	n	n	82.0
Cc1ccc2nc(SCc3ccc([N+](=O)[O-])cc3)[nH]c2c1	58.1	n	n	n	n	n
CCN(CC)c1ccc(NC(=O)CN(C)Cc2cccs2)cc1	n	n	n	n	n	99
Cc1nc2ccc(C(=O)O)cc2c2c1CC(C)S2 (stereo unspecified)	n	n	n	n	n	100
O=C(NNc1ccccc1)C(=O)NNS(=O)(=O)c1ccc(CCCl)cc1	n	n	n	n	65	99
O=S(=O)(NN=Cc1ccc2c(c1)OCCO2)c1ccccc1	x	n	x	x	x	x
CC(C)c1cc(C(N)=O)c(NC(=O)C2CCC2)s1	n	n	n	n	n	97.5
CCC(=O)Nc1ccc(NCc2cccs2)cc1	n	n	n	n	n	98
Cc1cc(C)nc(/N=c2/ssnc2Cl)c1	n	x	n	29	n	x
CCO[C@@H]1OC(C(=O)O)=C[C@H](c2ccc(Br)cc2)[C@H]1CCCO	n	n	41	n	n	x
Cc1c(C)c2cc(Cl)c(O)c(CN(C)C)c2oc1=O	n	n	n	n	n	n
CCCn1c(CCC(=O)O)ccc1-c1cccs1	n	n	n	n	n	99
O=C(O)c1cc(N/N=C/C=C/c2ccccc2)ccc1Cl	n	x	n	n	n	99
CC[C@H](C)Cc1cn([C@@H](CCCN=C(NC(=O)OC(C)(C)C)NC(=O)OC(C)(C)C)C(=O)NCCCCCCCCCCC(=O)N2CCN(C(=O)OC(C)(C)C)CC2)nn1	n	n	28	x	n	n
CC1(C)CC(=O)c2cc(C(=O)NNc3ccccc3)c(=O)n(-c3ccccc3)c2C1	n	n	n	n	n	98
O=C(c1c(O)cc(O)cc1O)C1c2c(cc(O)c3c2O[C@H](c2ccc(O)cc2)[C@@H](O)C3)OC1c1ccc(O)cc1 (stereo partly specified)	n	x	n	x	n	99
Nc1c(N(CCC2=CCCCC2)C(=O)COc2ccc(F)cc2)c(=O)[nH]c(=O)n1Cc1ccccc1	n	24	n	x	n	n
Cc1ccc[n+](-c2[nH]c(=O)sc2C=NNC(=O)c2ccccc2[O-])c1	x	n	x	x	x	x
COC(=O)Cc1c(C)c2ccc(OC(=O)c3ccccc3)cc2oc1=O	n	n	n	n	n	98
CCOc1ccc(-c2nc(N)ncc2Oc2cccc(OC)c2)c(O)c1	n	n	27	n	n	n
CCOC(=O)c1[nH]c2ccccc2c1NC(=S)Nc1ccccc1	n	n	n	n	n	98
O=C(CSc1ccc(Cl)cc1)NN=Cc1cccnc1	x	n	x	x	x	x
CSC(=NC#N)N1CCN(c2c(C)cccc2C)CC1	n	n	n	n	n	n
Cc1nc(SC(C)C(=O)c2c(N)n(C)c(=O)n(C)c2=O)c2c(C)c(C)sc2n1 (stereo unspecified)	n	n	n	x	n	91
SMILES	FAS TE block	UCH37 inh	HDAC3 inhib	M18AAP inhibitor	Rtt109 Vps75	ALR inh
COc1ccc(/C(O)=C2/C(=O)C(=O)N(CCCN3CCOCC3)C2c2ccc(C(C)C)cc2)cc1 (stereo unspecified)	n	20.1	n	n	n	n
O=C1CCCCN1CCCC(=O)N1CCCC(Nc2ccccc2)C1 (stereo unspecified)	n	n	n	n	n	98.8
Cc1ccc(C2C(C#N)=C(N)OC3=C2C(=O)CC(C)(C)C3)s1 (stereo unspecified)	n	n	n	n	n	n
CCOC(=O)c1c(CCl)nc2ccccc2c1-c1ccccc1	n	x	n	n	n	95.5
CCCc1cc(C(=O)NN=Cc2ccc(CC)s2)c2ccccc2n1	x	n	x	x	x	x
COc1cc(C=NNc2nc3ccccc3[nH]2)cc(Br)c1OCC(=O)N(C)C	x	n	x	x	x	x
CCOc1cc(/C=C2\CN(CC)C/C(=C\c3ccc(O)c(OCC)c3)C2=O)ccc1O	n	n	n	29.1	n	x
ON=C1CC(O)Cc2nonc21 (stereo unspecified)	x	n	x	x	x	x
COc1ccc(C=NOCC(=O)OCC(=O)N(C)c2ccccc2)cc1	x	n	x	x	x	x
COc1ccc(-c2csc(NC(=O)CSCc3c(C)noc3C)n2)cc1OC	n	n	n	n	n	n
Cc1ccc(NC2c3ncccc3C(=O)N2Cc2ccc(F)cc2)cc1 (stereo unspecified)	n	n	n	n	n	97
Nc1nnc(SCC(=O)c2ccc([N+](=O)[O-])cc2)s1	n	n	n	n	n	97.8
COc1ccc(OC)c(NC(=O)c2c(NC(=O)c3ccco3)sc3c2CCC3)c1	x	n	x	n	x	x
Cc1nnc(SCC(=O)Nc2ccc(F)cc2)n(N)c1=O	n	n	n	n	n	n
CC1(C)CC2CC(C)(CN2S(=O)(=O)c2ccc(C(=O)Nc3cccc(S(=O)(=O)N4CCOCC4)c3)cc2)C1 (stereo unspecified)	n	x	n	n	n	n
O=C(NN=Cc1c(F)c(F)c(F)c(F)c1F)c1ccc(-c2ccccc2)cc1	x	n	x	x	x	x
O=S(=O)(NN=Cc1ccccc1OCc1ccc(Cl)cc1)c1ccccc1	x	n	x	x	x	x
